Screening data: PubChem, The Scripps Research Institute Molecular Screening Center
Compounds with a hit are over-represented: about 1.5% of the library has one in this group of screens.
procasp7 counter: procaspase-7 activators, primary screen, counter-screen for procaspase-3 activator project, biochemical, absorbance, HTS, human | AID 463210, 2010 | hit rate 0.093% among 330,000 | Caspase-7 (Homo sapiens), P55210 | recombinant procaspase-7, Ac-DEVD-pNA absorbance 405 nm; D23A/D198A/D206A triple mutant, cannot self-cleave; scale: DMSO 0, 5 µM enzyme 100 | activation, % at 8.5 µM;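 active = percent activation above the screen-wide mean plus 3 SD, cut at about 25% in these data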
Target sequence (P55210 whole entry D23A/D198A/D206A): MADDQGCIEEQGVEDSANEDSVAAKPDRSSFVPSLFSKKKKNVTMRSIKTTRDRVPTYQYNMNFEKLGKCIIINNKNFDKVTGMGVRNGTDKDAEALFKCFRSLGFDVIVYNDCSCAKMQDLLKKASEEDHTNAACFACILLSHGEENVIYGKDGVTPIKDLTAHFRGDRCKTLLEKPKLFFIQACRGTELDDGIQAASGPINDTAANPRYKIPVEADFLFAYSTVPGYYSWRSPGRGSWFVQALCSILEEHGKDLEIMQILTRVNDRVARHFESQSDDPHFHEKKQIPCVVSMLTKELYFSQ
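Material: Procaspase-7 triple mutant (PC-7 D3A) | Quantity: 2 µM procaspase-7 mutant as dispensed | Reagent: DEVD-pNA substrate | Times: 1 h preincubation, 2 h reaction | Technique: 405 nm absorbance of p-nitroaniline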
MsrA inhibitor: bovine MsrA enzyme inhibitors, primary screen, biochemical, absorbance, HTS. purified bovine MsrA, absorbance read-out. inhibition, % at 15.5 µM. hit rate 0.75% among 360,000. AID 651718, 2012; in the data active = inhibition above about 4.5%;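 also: 0% = vehicle wells with enzyme and 100% = reference inhibitor wells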
procasp3 activ: activators of human procaspase-3 D3A mutant, primary screen, biochemical, absorbance, PC-3 D3A mutant, single concentration; Caspase-3 (Homo sapiens), P42574; recombinant procaspase-3 D3A, Ac-DEVD-pNA absorbance 405 nm; activation, % at 8.5 µM; hit rate 0.11% among 330,000; AID 463141, 2010;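 active = activation above the mean of all tested compounds plus 3 SD, cut at about 21% in these data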;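 also: 0% = DMSO alone and 100% = DMSO wells spiked with extra 5 µM PC-3 D3A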
Target sequence (P42574 whole entry D9A/D28A/D175A): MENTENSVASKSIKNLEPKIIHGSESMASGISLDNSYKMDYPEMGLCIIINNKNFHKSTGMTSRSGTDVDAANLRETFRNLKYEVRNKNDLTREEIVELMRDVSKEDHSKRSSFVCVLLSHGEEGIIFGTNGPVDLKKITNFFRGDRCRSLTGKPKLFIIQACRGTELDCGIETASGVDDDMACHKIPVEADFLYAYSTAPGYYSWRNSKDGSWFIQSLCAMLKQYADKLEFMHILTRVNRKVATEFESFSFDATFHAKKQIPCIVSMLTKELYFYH
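Assay system – Procaspase-3 D3A mutant, all three cleavage aspartates alanine · Controls – DMSO-only low control, 5 µM PC-3 D3A high control · Schedule – 1 h compound preincubation, 2 h substrate hydrolysis at 25 °C · Signal – 405 nm absorbance of p-nitroaniline, reads at 0 and 120 min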
bovine MsrA act: bovine MsrA enzyme activators, primary screen, biochemical, absorbance, HTS; activation, % at 10.6 µM; hit rate 0.3% among 360,000; purified bovine MsrA, absorbance read-out; in the data active = activation above about 7.5%;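 also: 0% = vehicle and 100% = reference activator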
TbMetRS inhib: T. brucei MetRS inhibitors, primary screen, biochemical, luminescence; methionyl-tRNA synthetase (Trypanosoma brucei brucei); hit rate 0.4% among 360,000; purified T. brucei MetRS, ATP depletion, Kinase-Glo luminescence; inhibition, % at 11.9 µM;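 active = inhibition above a per-plate cutoff of the control wells' mean inhibition plus 3 SD, cut at about 5.5% in these data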;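 also: 0% = DMSO wells median and 100% = median of wells with control inhibitor compound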
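Dosing: 11.9 µM single point; system: parasite MetRS enzyme; technique: luminescence of leftover ATP; times: 15 min enzyme-compound preincubation, 2 h reaction, 10 min detection, 25 °C; replicates: each compound tested once; read-out basis: percent inhibition relative to median high and low control wells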
procasp7 triplic: procaspase-7 activators, counter-screen for procaspase-3 activator project, biochemical, absorbance, triplicate, human. shares compounds with procasp3 activ. recombinant procaspase-7, Ac-DEVD-pNA absorbance; asp23/198/206-to-Ala mutant, cannot self-cleave. activation, % at 8.5 µM. 210 tested, under 10 active. AID 488941, 2010;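 active = mean activation above a set limit taken from an earlier procaspase-7 screen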;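 also: 0% = DMSO wells and 100% = DMSO plus 5 µM procaspase-7 enzyme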
procasp3 conf: activators of human procaspase-3 D3A mutant, confirmation, biochemical, absorbance, PC-3 D3A mutant, triplicate; hit rate 10% among 210; shares compounds with procasp3 activ; recombinant PC-3 D3A, Ac-DEVD-pNA absorbance 405 nm; 100% is higher-enzyme control; activation, % at 8.5 µM;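 active = mean activation above a set limit carried over from the earlier primary screen, cut at about 22% in these data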
* = called active by the depositor; . = no result shown.

SMILES	procasp7 counter	MsrA inhibitor	procasp3 activ	bovine MsrA act	TbMetRS inhib	procasp7 triplic	procasp3 conf
Cc1cc(C(=O)N/N=C/c2ccc3c(c2)OCO3)c(C)o1	7	2	-13	-4	-2	.	.
CCOC(=O)CC(=O)CSc1nc2sc(C)cc2c(=O)n1Cc1ccco1	0	-1	59*	-2	0	-2	-1
COc1ccccc1NC(=O)OC[C@@H]1CSCCS(=O)(=O)N1	.	-1	.	.	.	.	.
O=C(Cn1c2ccccc2c(=O)c2ccccc21)Nc1ccccc1F	-12	1	28*	-2	0	-21	-14
COCCN(C(=O)CSCC(=O)Nc1ccc(C)cc1)c1c(N)n(CC(C)C)c(=O)[nH]c1=O	5	0	61*	-7	0	2	5
O=C(NCCN1CCOCC1)c1ccc(F)cc1	0	0	12	-5	0	.	.
C=CCc1c(C)nc(C)nc1N/N=C/c1ccccc1O	-12	4	-7	-10	0	.	.
CCc1noc2cc(-c3ccccc3)n(C)c(=O)c12	.	-1	.	.	.	.	.
CC(=O)c1ccc(S(=O)(=O)NCC2CCN(C(=O)C(=O)c3cc4ccccc4o3)CC2)cc1	.	2	.	.	.	.	.
COc1ccc(C2CC(c3cccc(F)c3)=NN2c2ccc(S(N)(=O)=O)cc2)cc1 (centres undefined)	20	1	37*	-3	0	-22	-12
Cc1c(CCC(=O)NCCCN2CCCC2=O)c(=O)oc2cc(O)ccc12	19	3	26*	-3	0	-21	-14
CCc1n[nH]c(=S)n1/N=C/c1ccc(-c2ccc(Br)cc2)o1	-3	1	-2	-10	-1	.	.
Cn1c(=NC(=O)CS(=O)(=O)c2ccc(F)cc2)sc2ccccc21	7	1	22*	-6	0	1	3
O=C(Nc1ccc2c(c1)oc1ccccc12)c1ccc2c(c1)OCO2	19	1	3	0	0	.	.
Cn1c(-c2ccc(C=O)s2)nc2c3ccccc3c3ccccc3c21	-23	-1	46*	1	-1	-21	-14
CCOC(=O)c1c(Nc2ccc(OC)cc2)n[nH]c1C	.	1	.	.	.	.	.
Cc1ccc(-c2cc(C(F)(F)F)c(C#N)c(SCCC#N)n2)o1	12	1	22*	-2	0	41*	52*
CCOc1ccccc1NC(=O)COc1coc(CN2CCc3ccccc3C2)cc1=O	7	1	22*	-2	0	3	6
c1ccc(Nc2nc3ccccc3n3cnnc23)cc1	-8	3	5	-2	-1	.	.
CCOc1ccc(NC(=O)CN(C)C(=O)c2ccc(C3SCCS3)cc2)cc1OCC	6	-1	21*	-1	0	-1	2
CC(C)(C)NCCCCOc1ccccc1F	5	1	0	0	-1	.	.
O=C(N[C@@H](Cc1cccnc1)C(=O)N1CCC[C@H]1C(=O)NCc1ccccc1)c1ccc(Cl)c(Cl)c1	.	-1	.	.	.	.	.
COC(=O)c1cc2c(c3c4cc(C)ccc4n(S(=O)(=O)c4ccc(OC)cc4)c13)C(=O)N(Cc1ccccc1OC)C2	.	0	.	.	.	.	.
Cc1[nH][nH]c(=O)c1C=Nc1ccc(C(F)(F)F)cc1	-9	-2	11	-1	-1	.	.
Cc1cc(C)c(C#N)c(SCc2nnc(-c3ccccc3)o2)n1	23	-1	125*	-2	-1	-15	-18
SMILES	procasp7 counter	MsrA inhibitor	procasp3 activ	bovine MsrA act	TbMetRS inhib	procasp7 triplic	procasp3 conf
CCN1CCN(c2ncnc3c2sc(=S)n3-c2ccccc2)CC1	6	2	23*	-14	-1	2	4
Cc1ccc(NC(=O)CSc2nnc(-c3cccnc3)o2)c(C)c1	2	1	23*	-2	0	-17	-5
O=C(NCCc1ccccc1)Nc1cccc(Cl)c1	-5	0	3	-2	0	.	.
CC1(C)Cc2c(c(N3CCCC3)nc3sc(C(=O)Nc4ccccc4)c(N)c23)CO1	3	3	23*	-4	1	39*	68*
CCOC(=O)c1ccc(N/C=C/C(=O)c2ccc(OC)c(OC)c2)cc1	1	0	25*	-2	-1	-6	5
C=CCSC1=N/C(=C\c2sccc2C)C(=O)S1	4	1	59*	-11	-1	-18	-9
CCOC(=O)c1sc(N)c(C(=O)OC)c1C	4	1	2	-4	1	.	.
CC(C)S(=O)(=O)N[C@@H]1c2cc3c(cc2[C@H](c2ccccc2)[C@H]1C)OCO3	.	0	.	.	.	.	.
COc1ccc(NC(=O)CSc2nc3ccccc3nc2N2CCCC2)cc1Cl	-1	0	30*	-8	0	-3	-3
Cc1ccc(OCC(=O)NC2CCS(=O)(=O)C2)c([N+](=O)[O-])n1 (centres undefined)	-4	-1	21*	-1	0	4	5
O=C(N[C@H](Cc1ccccc1)C(=O)O)[C@H]1O[C@@H](n2ccc(=O)[nH]c2=O)[C@H](O)[C@@H]1O	.	2	.	.	.	.	.
COc1ccc(OC)c(-n2c(=O)c3ccccc3c3ccccc3c2=O)c1	2	0	-1	-1	0	.	.
COc1ccccc1OCCCCNC(C)(C)C	8	0	26*	-3	-1	2	2
O=c1[nH]c(N/N=C/c2cc3c(cc2[N+](=O)[O-])OCO3)nc2ccccc12	3	1	-6	-1	0	.	.
COc1ccc(C2CC(=O)C(c3ccc(C(N)=O)cc3)=CN2Cc2ccccc2)cc1 (centres undefined)	.	3	.	.	.	.	.
COC(=O)Cn1c(=NC(=O)c2cc(-c3cccs3)nc3ccccc23)sc2cc(S(N)(=O)=O)ccc21	2	3	78*	-6	-1	-20	-15
